Experimental data of several laboratories.
Each line is one published result; the experiments were not run side by side.
Target: Cyclin-dependent kinase 14 (CDK14, Homo sapiens, UniProt O94921)

Structure (SMILES) | effect on | technique | tested at | remaining binding
Cc1cnc(Nc2ccc(C(=O)N3CCC(N4CCCC4)CC3)cc2)nc1-c1cc2ccccc2s1 | binding | competition with immobilised ligand | 1 µM | 100%
c1cnn2ncc(-c3ccnc(N4CCC45COC5)n3)c2c1 | binding |  | 1 µM | 88%
O=C(Nc1c[nH]nc1C(=O)NC1CCNCC1)c1cc(F)cc(F)c1 | binding | competition with immobilised ligand | 1 µM | 99%
O=C(N1CCS(=O)(=O)CC1)N1C[C@H](c2ccc(OC(F)(F)F)cc2)C[C@H](c2nc(C3CC3)no2)C1 | cell-free assay | competition with immobilised ligand | 1 µM | 100%
COc1ccnn2ncc(-c3ccnc(N(C)C)n3)c12 | binding |  | 1 µM | 100%
O=C(N[C@H]1CCCCC/C=C\C2C[C@@]2(C(=O)O)NC(=O)[C@@H]2C[C@@H](Oc3ccncc3)CN2C1=O)OC1CCCC1 (stereo partly drawn) | binding | competition with immobilised ligand | 1 µM | 91%
CN(CCCC(F)(F)F)c1nccc(-c2cnn3ncccc23)n1 | binding |  | 1 µM | 93%
COc1cnc(Nc2cccc(S(N)(=O)=O)c2)nc1N1CCN(c2ccccc2)CC1 | binding | competition with immobilised ligand | 1 µM | 94%
O=C(Nc1cnc(Oc2ccc(F)cc2)nc1)N1CCc2ncccc2[C@@H]1c1ccc(F)cc1 | cell-free assay | competition with immobilised ligand | 1 µM | 100%
N[C@H]1CCN(c2nccc(-c3cnn4ncccc34)n2)C1 | binding |  | 1 µM | 100%
c1cncc(-c2cccc(Nc3nccc(NC4CCCCC4)n3)c2)c1 | binding | competition with immobilised ligand | 10 µM | 90%
CN(C)c1nccc(-c2cnc3ncccn23)n1 | binding |  | 1 µM | 100%
CN(C(=O)c1ccccc1)c1cc(N(C)c2ccc3c(c2)CCc2ccc(C(=O)NCCN4CCOCC4)cc2C3=O)ccc1F | cell-free assay | competition with immobilised ligand | 1 µM | 100%
COc1ncc2cc3ccccc3nc2c1C#N | cell-free assay | competition with immobilised ligand | 5 µM | 99%
O=C(c1ccc(Nc2ncc(Cl)c(-c3cc4ccccc4s3)n2)cc1)N1CCC(N2CCCC2)CC1 | binding | competition with immobilised ligand | 1 µM | 78%
CN(C)c1nccc(-c2cnn3ncccc23)n1 | binding |  | 1 µM | 89%
Cc1cc(NC(=O)c2cccc(S(F)(F)(F)(F)F)c2)cc(-n2ccn3nc(-c4cccnc4)cc23)c1 | cell-free assay | competition with immobilised ligand | 1 µM | 93.8%
CNC(=O)[C@@H]1CC[C@@H](n2c(-c3ccc4cnccc4c3)nc3ccc(C(=O)NCc4cccc(C(N)=O)c4)cc32)C1 | binding | competition with immobilised ligand | 1 µM | 100%
